Cl transport mod = modulators of human KCC2 chloride dependent transport; Q9H2X9; B-score of Tl+ flux slope (higher = more flux/activation; lower = inhibition) at 10 µM; actives 2.2% (n = 190,000); KCC2 cells, thallium flux FluoZin-2 fluorescence;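 active = thallium flux slope and its plate-corrected score both differing from the plate sample mean at a set confidence after two filtering rounds, in either direction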;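 also: slope of fluorescence scaled to starting intensity during 10 to 20 s after thallium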
KCNQ1 pot = potentiators or activators of human KCNQ1 potassium channel | CHO-K1 KCNQ1, thallium flux FluxOR fluorescence; stronger effect = higher value | B-score at 10 µM | actives 0.35% (n = 310,000);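 active = fluorescence ratio B-score, a plate-corrected score, at least three library SD, with initial intensity B-score within 5 SD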
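Assay system: stable KCNQ1 CHO-K1 line; medium: assay buffer, equal DMSO in all wells; timing: 90 min dye loading and 20 min compound exposure, both at room temperature; technique: kinetic FluxOR thallium fluorescence, 10-s 1-Hz baseline, 110-s post-stimulus read; read-out basis: B score of baseline-normalized fluorescence ratio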
KCNK9 block = human KCNK9 channel inhibition. AID 488922. B-score at 10 µM. Q9NPC2. actives 1.2% (n = 310,000). HEK293 KCNK9, FluxOR thallium flux fluorescence; stronger effect = lower value;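 active = ratio B-score over 3 SD below the library mean, with starting fluorescence within 5 SD of its mean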;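 also: negative B-score means less thallium flux so channel inhibition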
KCNK3 inh = human KCNK3 channel inhibition, primary screen; O14649; CHO-KCNK3 thallium flux, FluxOR fluorescence; stronger effect = lower value; B-score at 10 µM; actives 0.84% (n = 340,000); AID 602410;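 active = B-score under library mean minus 4 SD, starting fluorescence ratio at most library mean plus 5 SD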;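 also: more negative B-score means stronger inhibition of thallium flux through KCNK3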
KCNQ1 block = blocks the human KCNQ1 potassium channel | P51787 | CHO-K1 KCNQ1, FluxOR thallium flux fluorescence; stronger effect = higher value | B-score at 10 µM | actives 1.3% (n = 310,000) | AID 2642;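 active = compounds whose thallium flux B-score, printed positive for inhibition, exceeds three library SD while starting fluorescence stays within three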;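 also: channel opened by potassium depolarization with thallium stimulus after 20 min compound exposure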
hERG rescue = shields human hERG channel from block by proarrhythmic agents | activation (rescue from dofetilide block), less the hit threshold, % at 10 µM | actives 0.51% (n = 310,000) | CHO-hERG, FluxOR thallium flux, dofetilide IC70 present | Q12809;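 active = activation above the mean of controls blocked by dofetilide plus 5 SD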;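 also: thallium influx through hERG after potassium depolarization seen as dye fluorescence rise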
KCNK9 block conf = human KCNK9 inhibitor confirmation. shares compounds with KCNK9 block. HEK293 KCNK9 cells, FluxOR thallium flux fluorescence. inhibition, % at 10 µM. actives 43% (n = 4,900). AID 492992;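 active = thallium signal inhibited by more than 5 SD of the compound-free buffer control wells, on both duplicate plates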
Kir2-1 spec = tests whether KCNK9 modulators also affect mouse Kir2.1 | shares compounds with KCNK9 block | Kir2.1 cells, FluxOR thallium flux fluorescence | inhibition, % at 10 µM | actives 4% (n = 4,900);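 active = thallium signal drop more than 5 SD beyond the mean of the no-compound control wells, seen in both duplicate plates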;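 also: signal is fluorescence rise after thallium addition divided by baseline fluorescence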
KCNK9 uninduced = second counter-screen for KCNK9 modulators: effect in non-induced cells | shares compounds with KCNK9 block | non-induced KCNK9-HEK293, FluxOR thallium flux | inhibition, % at 10 µM | actives 40% (n = 4,900) | AID 492997;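 active = thallium signal drop beyond 5 SD of the untreated control mean, on both duplicate plates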
Hits are given with their value; – = inactive; · = not tested or not shown. An excerpt weighted towards active compounds, which were near 4.1% of everything screened.

SMILES | Cl transport mod | KCNQ1 pot | KCNK9 block | KCNK3 inh | KCNQ1 block | hERG rescue | KCNK9 block conf | Kir2-1 spec | KCNK9 uninduced
COc1ccc(NS(=O)(=O)c2cc(NC(=O)CCSc3ccccc3)ccc2OC)cc1 | – | – | – | – | – | – | – | – | –
COC(=O)c1cn(CCOc2ccccc2F)c2ccccc12 | · | – | -11 | – | – | – | 45% | – | 44%
COc1ccc(NC(=O)c2ccc(N3C(=O)C4CC=C(C)CC4C3=O)cc2)c(OC)c1 (stereo not drawn) | · | – | – | – | – | – | · | · | ·
Cc1ccc(-c2nnc(CSc3nc(C(C)C)nc4sc(C)c(C)c34)o2)cc1 | 9.06 | – | – | – | – | – | – | – | –
CC1=NNC(=O)/C1=C\c1cn(-c2ccccc2)nc1-c1cccs1 | – | – | – | – | – | – | – | – | –
COC(=O)c1ccc(C(=O)OC)c(NC(=O)CN(C)Cc2cccc(Cl)c2Cl)c1 | – | – | -12 | – | – | – | 80% | – | 46%
CCOC(=O)C1CCCN(C(=O)c2ccc(Cl)c(S(=O)(=O)N3CCCCCC3)c2)C1 (stereo not drawn) | – | – | – | – | – | – | – | – | –
CC1CCC(C(C)C)C(OC(=O)COC(=O)c2ccc(N)cc2)C1 (stereo not drawn) | – | – | – | – | – | – | – | – | –
CCCn1c(C2CCCN2c2nc(C)cs2)nc2cc(Cl)c(Cl)cc21 (stereo not drawn) | · | – | -9.46 | – | – | – | – | – | 34.0%
COC(=O)c1ccc(COc2ccc(CNCc3ccc(Cl)cc3)cc2)cc1 | · | – | – | – | – | – | · | · | ·
Cc1nnsc1C(=O)NNc1c(Cl)cccc1Cl | – | – | – | – | – | – | · | · | ·
CC(C)(C)c1ccc(SCCc2cccnc2)cc1 | – | – | – | – | – | – | – | – | –
COc1ccc(F)cc1C(=O)C1CCCN(Cc2cn(C)c3ccccc23)C1 (stereo not drawn) | – | – | – | – | – | – | – | – | –
CCCc1cc(=O)n2[nH]c(C)c(-c3ccccc3)c2n1 | – | – | – | – | – | – | · | · | ·
O=c1c2ccccc2[nH]c(=S)n1CCCN1CCC(Cc2ccccc2)CC1 | · | – | – | – | – | – | – | – | –
Cc1cc(C)cc(NC(=O)C(OC(=O)c2cc[n+]([O-])cc2)c2ccccc2)c1 (stereo not drawn) | · | · | · | – | · | · | · | · | ·
NS(=O)(=O)c1ccc(NCc2cc(Cl)ccc2OCc2ccccc2F)cc1 | · | – | -15 | – | – | – | 50% | – | 41%
O=C(NNC(=S)Nc1ccc(Br)cc1)c1ccccc1Br | · | – | – | – | – | – | – | – | –
COc1ccc(OCc2cc(C(=O)N3CCN(C4CCCC4)CC3)no2)c(Cl)c1 | · | – | – | – | – | – | – | – | –
CCOc1ccc(C2=C(C=C(C#N)C#N)C(c3ccccc3)c3ccccc3O2)cc1 (stereo not drawn) | – | – | -11.5 | – | – | – | 50.0% | – | 24.5%
COc1ccc(N2C(=O)/C(=C\c3ccco3)N=C2SCC(=O)NC(C)(C)C)cc1Cl | – | – | -9.11 | – | – | – | 44.0% | – | 33.0%
Cc1cccc(-c2nsc(SCC(=O)c3ccc(Cl)cc3)n2)c1 | – | – | – | – | – | – | · | · | ·
O=C(O)CN1C(=O)/C(=C\c2cccc(OCc3ccc(Cl)cc3Cl)c2)SC1=S | · | – | – | – | – | – | – | – | –
COc1ccccc1OCC(=O)N/N=C/c1cccc2cccnc12 | · | – | – | – | – | – | · | · | ·
CC1CCCCC1NC(=O)c1cccc(S(=O)(=O)N2CCN(Cc3ccccc3)CC2)c1 (stereo not drawn) | · | – | – | – | – | – | – | – | –
SMILES | Cl transport mod | KCNQ1 pot | KCNK9 block | KCNK3 inh | KCNQ1 block | hERG rescue | KCNK9 block conf | Kir2-1 spec | KCNK9 uninduced
CCCCN1CC[C@H]2C=CC[C@@H](C(=O)Nc3ccc(Cl)cc3Cl)[C@H]2C1=O | · | – | – | – | – | – | – | – | –
Cc1nc2c(cnn2CCO)c(=O)[nH]1 | · | · | · | – | · | · | · | · | ·
O=c1c2ccccc2nc(N2CCN(c3ccccc3)CC2)n1Cc1ccccc1 | – | – | -13 | – | – | – | 62% | – | 40%
Cc1cccc(C2NC(c3cccc(C)c3)C([N+](=O)[O-])C(C)(C)C2[N+](=O)[O-])c1 (stereo not drawn) | – | – | – | – | – | – | – | – | –
CCOC(=O)c1cc2occc2n1Cc1ccc(F)cc1 | – | – | -8.3 | – | – | – | – | – | 30%
Cc1[nH]c2ccc(F)cc2c1CCN(Cc1ccncc1)C(=S)Nc1cccc(F)c1 | – | – | -8.1 | – | 7 | – | 36% | – | 27%
Fc1ccc(NC(=S)NN=Cc2ccccc2Cl)cc1 | · | · | · | – | · | · | · | · | ·
CCc1nnc(NS(=O)(=O)c2ccc(NCc3cc(Cl)ccc3O)cc2)s1 | · | – | – | – | – | – | – | – | –
CCOc1ccc(NS(=O)(=O)c2ccc(C(=O)N(C)Cc3cccc(OC)c3OC)cc2)cc1 | · | – | – | – | – | – | – | – | –
Cc1cccc(-c2noc(CN(C(=O)C34CC5CC(CC(C5)C3)C4)C(C)C)n2)c1 | – | – | – | – | – | – | – | – | –
N#Cc1nc(Cc2ccccc2)oc1N1CCN(c2cccc(Cl)c2)CC1 | · | – | -11 | – | – | – | 38% | – | –
CC(C)N(Cc1nc(-c2ccc(Cl)cc2)no1)C(=O)C12CC3CC(CC(C3)C1)C2 | – | – | – | – | – | – | – | – | –
Cc1ccc2c(Cl)c(C)c(N3CCCCC3)nc2n1 | – | – | – | – | – | – | – | – | –
CCN(CC)CCOc1ccc(/C(=C(/Cl)c2ccccc2)c2ccccc2)cc1 | – | – | – | – | 8 | – | – | – | –
CCOC(=O)CN(C(=O)COc1nc(-c2ccccc2)cc(C)c1C#N)c1ccccc1C | – | – | – | – | – | – | – | – | –
COc1ccc(NC(=O)CCS(=O)(=O)c2ccccc2Cl)cc1S(=O)(=O)Nc1ccc(Cl)cc1 | – | – | – | – | – | – | · | · | ·
CN(c1ccc(F)cc1)S(=O)(=O)c1ccc(Cl)c(C(=O)NCC(c2ccco2)N2CCCCC2)c1 (stereo not drawn) | · | · | · | – | · | · | · | · | ·
O=C(Nc1cccc(Cl)c1)C1C2CCC3C(CCC21)C3(Cl)Cl (stereo not drawn) | – | – | – | – | – | – | – | – | –
CC1=NN(C(=O)COc2ccccc2)C(O)(c2ccccc2)C1 (stereo not drawn) | – | – | – | – | – | – | · | · | ·
Fc1ccc(/C=C/c2nnc(-c3cccs3)o2)cc1 | – | – | -8.68 | – | – | – | 33.0% | – | –
CCOC(=O)c1c(C)c(C(=O)N2CCc3ccccc3C2)c(C)n1CC | -4.6 | – | – | – | – | – | – | – | –

Source: PubChem BioAssay
